Measurements reported in ChEMBL document CHEMBL1145845, “Acetogenins as selective inhibitors of the human ovarian 1A9 tumor cell line” (2003).
Values after ≈ are worked out from the molar mass of the structure shown. Active and inactive are the calls of the source.

Assays:
1A9 [1] = experiment: Effective dose required for inhibitory activity against 1A9 human tumor cell line.; assay type: functional; settings: read-out: ED50 (the source's name)
Outline: (§1)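 Human tumor lines were grown in RPMI-1640 with 25 mM HEPES, 0.25% sodium bicarbonate, 10% FBS and 100 µg/mL kanamycin. KB-VIN is a vincristine-resistant KB subline, and PTX10 is a 1A9 subline with mutated β-tubulin. Trypsinized cells (1500–7500/well) got compound from DMSO stock for 3 days continuous. Cells were fixed with cold 50% TCA, stained with 0.4% SRB, and read at 562 nm. ED50 is the 50% growth-reduction concentration; not active means ≤5% inhibition at the top concentration.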

A549 [2] = experiment: Effective dose required for inhibitory activity against A549 human tumor cell line.; assay type: functional; settings: read-out: ED50 (the source's name); outline: as §1
CAKI-1 [3] = experiment: Effective dose required for inhibitory activity against CAK1 human tumor cell line; assay type: functional; settings: read-out: ED50 (the source's name); outline: as §1
HOS [4] = experiment: Effective dose required for inhibitory activity against HOS human tumor cell line; Not active; assay type: functional, cell-based; outline: as §1
HCT-8 = experiment: Effective dose required for inhibitory activity against HCT-8 human tumor cell line.; assay type: functional; settings: read-out: ED50 (the source's name); outline: as §1
KB [5] = experiment: Effective dose required for inhibitory activity against KB human tumor cell line.; assay type: functional; settings: read-out: ED50 (the source's name); outline: as §1
KB [6] = experiment: Effective dose required for inhibitory activity against KB-VIN human tumor cell line.; assay type: functional; settings: read-out: ED50 (the source's name); outline: as §1
MCF7 [7] = experiment: Effective dose required for inhibitory activity against MCF-7 human tumor cell line.; assay type: functional; settings: read-out: ED50 (the source's name); outline: as §1
PC-3 [8] = experiment: Effective dose required for inhibitory activity against PC-3 human tumor cell line.; assay type: functional; settings: read-out: ED50 (the source's name); outline: as §1
1A9/ptx-10 [9] = experiment: Percent inhibition against PTX10 human tumor cell line at >10 ug/mL; assay type: functional
SK-MEL-2 [10] = experiment: Effective dose required for inhibitory activity against SK-MEL-2 human tumor cell line.; assay type: functional; settings: read-out: ED50 (the source's name); outline: as §1
A549 [11] = experiment: Effective dose required for inhibitory activity against A549 human tumor cell line; Not active; assay type: functional, cell-based; outline: as §1
HOS [12] = experiment: Effective dose required for inhibitory activity against HOS human tumor cell line.; assay type: functional; settings: read-out: ED50 (the source's name); outline: as §1
MCF7 [13] = experiment: Percent inhibition against MCF-7 human tumor cell line at <5 ug/mL; assay type: functional
1A9/ptx-10 [14] = experiment: Effective dose required for inhibitory activity against PTX10 human tumor cell line; assay type: functional; settings: read-out: ED50 (the source's name); outline: as §1
CAKI-1 [15] = experiment: Effective dose required for inhibitory activity against CAK1 human tumor cell line; Not active; assay type: functional, cell-based; outline: as §1
PC-3 [16] = experiment: Effective dose required for inhibitory activity against PC-3 human tumor cell line; Not active; assay type: functional, cell-based; outline: as §1
SK-MEL-2 [17] = experiment: Effective dose required for inhibitory activity against SK-MEL-2 human tumor cell line; Not active; assay type: functional, cell-based; outline: as §1
1A9 [18] = experiment: Percent inhibition against 1A9 human tumor cell line at >10 ug/mL; assay type: functional
1A9 [19] = experiment: Percent inhibition against 1A9 human tumor cell line at 0.10 ug/mL; assay type: functional
Outline: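 Human ovarian 1A9 cells grown in RPMI-1640 with 25 mM HEPES, 0.25% sodium bicarbonate, 10% FBS and 100 µg/mL kanamycin. Freshly trypsinized cells seeded at 1500–7500/well; compound added from DMSO-diluted stock; 3-day continuous exposure. Cells fixed with cold 50% TCA, stained with 0.4% SRB, dye solubilized, A562 read. Percent growth inhibition given where <50% at highest concentration.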

1A9 [20] = experiment: Percent inhibition against 1A9 human tumor cell line at <0.00008 ug/mL; assay type: functional

Row | Structure (SMILES) | EC50 (1A9 [1]) [µg/mL] | EC50 (A549 [2]) [µg/mL] | EC50 (CAKI-1 [3]) [µg/mL] | NA (HOS [4]) | EC50 (HCT-8) [µg/mL] | EC50 (KB [5]) [µg/mL] | EC50 (KB [6]) [µg/mL] | EC50 (MCF7 [7]) [µg/mL] | EC50 (PC-3 [8]) [µg/mL] | Inhibition (1A9/ptx-10 [9]) [%] | EC50 (SK-MEL-2 [10]) [µg/mL] | EC50 (HOS [12]) [µg/mL] | Inhibition (MCF7 [13]) [%] | EC50 (1A9/ptx-10 [14]) [µg/mL] | NA (CAKI-1 [15]) | NA (SK-MEL-2 [17]) | further results
1 | CCCCC(O)C(O)C/C=C\CC[C@H](O)[C@@H]1CC[C@@H](CCCCCCCCCCCC[C@H](O)CC2=C[C@H](C)OC2=O)O1 (stereo partly drawn) | 0.87 (≈ 1.46 µM) | > 20 | > 20 | inactive | > 20 | > 20 | > 20 | 14.3 (≈ 24 µM) | > 20 | 25 | > 20 |  |  |  |  |  | 
2 | CCCCCCCCCCCC[C@@H](O)[C@H]1CC[C@H]([C@H](O)CCCCCCCCCC[C@@H](O)CC2=C[C@H](C)OC2=O)O1 [MURISOLIN] | 0.96 (≈ 1.65 µM) |  | > 20 | inactive | > 20 | > 20 | > 20 | > 20 | > 20 | 21 | > 20 |  |  |  |  |  | NA (A549 [11]): inactive
3 | CCCCCCCCCCCC[C@@H](O)[C@H]1CC[C@H]([C@H](O)CCCC[C@H](O)CCCCC[C@@H](O)CC2=CC(C)OC2=O)O1 (stereo partly drawn) [ANNONACIN] | 0.07 (≈ 0.117 µM) | 7.8 (≈ 13.1 µM) | 9.8 (≈ 16.4 µM) |  | 7.9 (≈ 13.2 µM) | 7.5 (≈ 12.6 µM) | 10.3 (≈ 17.3 µM) |  | 8.2 (≈ 13.7 µM) |  | 13.8 (≈ 23.1 µM) | 8.2 (≈ 13.7 µM) | 62 | 6 (≈ 10.1 µM) |  |  | 
4 | CCCCCCCCCCCC[C@@H](O)[C@H]1CC[C@H]([C@H](O)CCCCCC(O)CCCC[C@@H](O)CC2=C[C@H](C)OC2=O)O1 (stereo partly drawn) | 0.5 (≈ 0.838 µM) | 12 (≈ 20.1 µM) | 16.3 (≈ 27.3 µM) |  | 14.2 (≈ 23.8 µM) | 11.8 (≈ 19.8 µM) | 17 (≈ 28.5 µM) |  | 7.8 (≈ 13.1 µM) |  | 13.1 (≈ 21.9 µM) | 13.1 (≈ 21.9 µM) | 57 | 9.3 (≈ 15.6 µM) |  |  | 
5 | CCCCCCCCCCCC[C@@H](O)[C@H]1CC[C@H]([C@H](O)CCCCCCCCCCCCC2=C[C@H](C)OC2=O)O1 [REL-SOLAMIN] | 7.8 (≈ 13.8 µM) | > 20 |  |  | > 20 | > 20 | > 20 | > 20 |  | 18 |  | > 20 |  |  | inactive | inactive | NA (PC-3 [16]): inactive
6 | CCCCCCCCCCCC[C@H](O)[C@@H]1CC[C@@H]([C@@H](O)CCCCC(=O)CCCCCC2CC(CC(C)=O)C(=O)O2)O1 (stereo partly drawn) [ISOANNONACINONE] | 2.2 (≈ 3.7 µM) | > 20 |  | inactive | > 20 | > 20 | > 20 | > 20 | > 20 | 19 |  |  |  |  | inactive | inactive | 
7 | CCCCCCCCCCCC[C@@H](O)[C@H]1CC[C@H]([C@H](O)CCCCC(O)CCCCCCCC2=C[C@H](C)OC2=O)O1 (stereo partly drawn) | 0.1 (≈ 0.172 µM) | 9.8 (≈ 16.9 µM) | 13.9 (≈ 23.9 µM) |  | 10.8 (≈ 18.6 µM) | 7.6 (≈ 13.1 µM) | 12.5 (≈ 21.5 µM) |  | 8.1 (≈ 13.9 µM) |  | 14.2 (≈ 24.4 µM) | 9.8 (≈ 16.9 µM) | 55 | 5 (≈ 8.61 µM) |  |  | 
8 | CCCCCCCCCCCC[C@H](O)[C@@H]1CC[C@@H]([C@@H](O)CCCCCCC(O)CCCCC[C@@H](O)CC2=C[C@H](C)OC2=O)O1 (stereo partly drawn) [ANNOMONTACIN] | 0.078 (≈ 0.125 µM) | 11.8 (≈ 18.9 µM) | 15.3 (≈ 24.5 µM) |  | 13.7 (≈ 21.9 µM) | 9.2 (≈ 14.7 µM) | 13.7 (≈ 21.9 µM) |  | 9.2 (≈ 14.7 µM) |  | 14.1 (≈ 22.6 µM) | 14.1 (≈ 22.6 µM) | 51 | 6.8 (≈ 10.9 µM) |  |  | 
9 | CCCCCCCCCCCC[C@@H](O)[C@H]1CC[C@H]([C@H](O)CCCCC(=O)CCCCCCCC2=C[C@H](C)OC2=O)O1 | 0.76 (≈ 1.31 µM) | > 20 |  | inactive | > 20 | > 20 | > 20 | 9.5 (≈ 16.4 µM) | > 20 | 31 | > 20 |  |  |  | inactive |  | 
10 | CCCCCC[C@@H](O)CCC[C@H](O)[C@@H]1CC[C@@H]([C@H](O)CC[C@@H](O)[C@@H]2CC[C@@H](CCCCCCCCCC3=C[C@@H](C)OC3=O)O2)O1 [Squamostatin-A] | 0.0087 (≈ 0.0136 µM) | > 20 | > 20 |  | > 20 | > 20 | > 20 | 8 (≈ 12.5 µM) | > 20 | 40 |  | > 20 |  |  |  | inactive | 
11 | CCCCC/C=C\CCC(O)C(O)CCCC[C@@H](O)[C@@H]1CC[C@@H](CCCCCCCCCCCCC2=C[C@H](C)OC2=O)O1 (stereo partly drawn) |  |  |  | inactive | > 20 | > 20 | > 20 | > 20 | > 20 | 13 |  |  |  |  | inactive | inactive | Inhibition (1A9 [18]): 39%; NA (A549 [11]): inactive
12 | CCCCCCCCC[C@H](O)[C@@H]1CC[C@H]([C@H]2CC[C@@H](CCCCCCCCCC[C@H](O)CC3=C[C@H](C)OC3=O)O2)O1 |  | > 20 |  |  | > 20 | > 20 | > 20 | > 20 | > 20 | 23 |  | > 20 |  |  | inactive | inactive | inhibition at 0.1 µg/mL (1A9 [19]): 47%
13 | CCCCCCCCCC[C@@H](O)[C@@H]1CC[C@@H]([C@@H]2CC[C@@H]([C@H](O)CCCCCCCCCC(O)CC3=CC(C)OC3=O)O2)O1 (stereo partly drawn) [BULLATACIN] |  | 13.3 (≈ 21.8 µM) | 16.8 (≈ 27.6 µM) |  | 14.9 (≈ 24.5 µM) | 10 (≈ 16.4 µM) | 16.1 (≈ 26.4 µM) | 8.4 (≈ 13.8 µM) | 14.3 (≈ 23.5 µM) |  | 17.1 (≈ 28.1 µM) | 11.9 (≈ 19.5 µM) |  | 8 (≈ 13.1 µM) |  |  | Inhibition (1A9 [20]): 55%
